# In PMC3771329 (Journal of the American Chemical Society, 2013):
# What was measured:
# [1] = target: furin (Homo sapiens, UniProt P09958); assay: Fluorescence spectrometry of probes incubated with and without furin; type: biochemical; conditions: 2 μM probe, furin (100 pmol·U−1) buffer (100 mM HEPES, 1 mM CaCl2, pH 7.5) with 1 mM TCEP, 3 h, 37 °C; n=3
# [2] = type: physicochemical; conditions: after incubation with furin, buffer pH 7.5 with TCEP, 37 °C, 3 h
# [3] = system: MDA-MB-231 (furin-overexpressing) subcutaneous tumors; assay: Furin-like activity photoacoustic imaging in mice, MDA-MB-231 tumors; type: in vivo; conditions: 25 nmol by tail vein; imaged every 15 min up to 60 min; n=4
# Method in brief: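 Female nude (Nu/Nu) mice carried subcutaneous upper-thigh xenografts from 10 million MDA-MB-231 or LoVo cells, grown 3–4 weeks. Mice were under 2% isoflurane in oxygen with a tail-vein catheter. Tumors got an 11-min pre-scan at 740 nm. Test compound (25 nmol, diluted from DMSO stock into 150 μL sterile PBS) was given i.v. PA scans ran every 15 min for 1 h: 120 views, 100 pulses/view, 250 μm voxels, 3D back-projection reconstruction. Signal normalized to t=0; n=4/group, SD; two-sided paired t test.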
# furin, sequence (P09958 108-595 limits assumed): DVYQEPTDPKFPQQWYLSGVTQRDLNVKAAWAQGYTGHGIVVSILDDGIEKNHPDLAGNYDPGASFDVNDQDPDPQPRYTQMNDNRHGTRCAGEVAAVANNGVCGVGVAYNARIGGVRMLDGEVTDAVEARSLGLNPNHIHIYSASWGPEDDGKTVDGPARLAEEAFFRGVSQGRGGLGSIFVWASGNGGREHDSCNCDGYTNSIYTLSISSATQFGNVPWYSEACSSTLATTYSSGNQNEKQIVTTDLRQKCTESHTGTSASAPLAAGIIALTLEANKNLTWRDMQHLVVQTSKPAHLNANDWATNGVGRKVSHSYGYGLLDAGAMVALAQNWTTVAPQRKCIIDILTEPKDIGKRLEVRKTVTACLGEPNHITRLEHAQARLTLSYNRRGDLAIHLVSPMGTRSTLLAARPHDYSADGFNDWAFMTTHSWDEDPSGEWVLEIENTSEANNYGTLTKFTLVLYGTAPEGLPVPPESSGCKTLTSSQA
"drop in fluorescence, incubated with furin relative to no furin added [1]",Substance,precipitation / water solubility of the oligomers formed with furin [2],PA signal in MDA-MB-231 tumors after probe injection [3]
6 fold,Ac-RVRRC(SEt)K(Atto740)-CABT [ESOR-PA01],no precipitate was formed,–
no significant decrease,Ac-RRRVC(SEt)K(Atto740)-CABT [ESOR-PA02],–,very low levels of PA signal
